Compound activity (PubChem BioAssay)
ABHD4 inh: inhibits mouse alpha/beta hydrolase domain 4. Q8VD66. purified mABHD4, FP-Rh probe fluorescence polarization. inhibition, % at 8.92 µM. actives 0.54% (n = 370,000). AID 720543;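 active means inhibition exceeding the mean over every tested compound plus 3 SD, cut at about 30% in these data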;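 further: 0% = plate median of compound wells and 100% = S159A mutant with DMSO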
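assay system = mABHD4 protein | compound dosing = single nominal dose of 8.92 µM, 0.89% DMSO final | read-out basis = percent inhibition of probe binding, normalized to plate controls | schedule = Enzyme–compound pre-incubation 45 min, then probe 60 min, both 25 °C | detection = fluorescence polarization, excitation 525 nm, emission 598 nm, BODIPY TMR filters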
pPAFAH FP inh: inhibitors of human plasma PAF acetylhydrolase (pPAFAH) | inhibition, % at 3.39 µM | actives 1.5% (n = 330,000) | recombinant pPAFAH, FP-rhodamine probe fluorescence polarization | Q13093;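 active means inhibition above the mean inhibition across the screen plus 3 SD, cut at about 25% in these data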;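 further: inhibitors block binding of the rhodamine activity-based probe so polarization drops; 0% = enzyme with DMSO and 100% = wells lacking pPAFAH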
TCR CD3 inh: human TCR-CD3 binding inhibition | TAMRA-labeled TCR probe fluorescence, biochemical | inhibition, % at 9.4 µM | actives 0.37% (n = 360,000);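 further: recombinant mutant TCR 2C K166C tagged with TAMRA read by polarization; 0% = receptor in buffer alone and 100% = receptor with positive control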
SIAE primary: human SIAE inhibition, primary screen; Q9HAT2; SIAE FP-Rh probe binding, fluorescence polarization; inhibition, % at 9.66 µM; actives 0.69% (n = 370,000); AID 1053197;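 active means inhibition above a cutoff: mean of compounds within the control limits plus 3 SD of those, cut at about 17% in these data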;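 further: 0% = plate median of compound wells and 100% = probe without SIAE protein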
Target sequence (Q9HAT2 whole entry, looked up): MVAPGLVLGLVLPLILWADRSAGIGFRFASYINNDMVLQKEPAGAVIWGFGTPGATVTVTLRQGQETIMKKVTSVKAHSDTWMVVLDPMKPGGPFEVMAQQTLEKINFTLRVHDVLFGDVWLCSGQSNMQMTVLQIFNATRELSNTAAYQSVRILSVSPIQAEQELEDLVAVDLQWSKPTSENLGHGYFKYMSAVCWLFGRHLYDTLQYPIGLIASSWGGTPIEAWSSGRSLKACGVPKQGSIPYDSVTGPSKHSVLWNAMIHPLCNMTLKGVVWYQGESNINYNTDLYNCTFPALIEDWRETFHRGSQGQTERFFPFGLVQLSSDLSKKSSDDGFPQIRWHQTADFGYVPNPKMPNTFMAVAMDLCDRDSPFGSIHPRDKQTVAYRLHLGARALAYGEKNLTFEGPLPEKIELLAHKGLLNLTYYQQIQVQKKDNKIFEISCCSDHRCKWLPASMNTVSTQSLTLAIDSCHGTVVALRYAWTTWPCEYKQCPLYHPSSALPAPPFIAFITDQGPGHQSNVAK
HTRA1 inhibitor: blocks human HTRA1 serine peptidase; Q92743; recombinant HTRA1, FP-rhodamine activity-based probe, fluorescence polarization; inhibition, % at 5.96 µM; actives 0.5% (n = 340,000); AID 504803; in the data active means inhibition above about 36%;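 further: 0% = enzyme with DMSO and 100% = wells lacking enzyme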
pPAFAH FP conf: confirmation of human plasma PAF acetylhydrolase (pPAFAH) inhibitors | shares compounds with pPAFAH FP inh | recombinant pPAFAH, FP-Rh probe fluorescence polarization | inhibition, % at 3.39 µM | actives 72% (n = 2,300);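 active means mean inhibition of the triplicate above the hit cutoff set for the earlier primary screen, cut at about 25% in these data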;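 further: 0% = enzyme with DMSO and 100% = wells lacking pPAFAH enzyme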
HTRA1 conf: HTRA1 (human) inhibition, confirmation; shares compounds with HTRA1 inhibitor; recombinant HTRA1, FP-rhodamine activity-based probe, fluorescence polarization; inhibition, % at 5.96 µM; actives 66% (n = 1,600);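 active means mean inhibition over three repeats above a set limit taken from the earlier primary screen, cut at about 37% in these data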;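 further: 0% = HTRA1 with DMSO and 100% = wells lacking HTRA1; inhibitors block probe binding so polarization drops and inhibition rises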
BSA TAMRA ctr: BSA probe counter-screen for TCR-CD3 inhibitors; AID 652035; actives 10% (n = 1,200); TAMRA-labeled BSA probe fluorescence counterscreen; inhibition, % at 9.4 µM; shares compounds with TCR CD3 inh; in the data active means inhibition above about 23%;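 further: 0% = buffer low control and 100% = reference high control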
TCR-CD3 conf: confirmation of human TCR-CD3 interaction inhibitors; shares compounds with TCR CD3 inh; TAMRA-labeled TCR probe fluorescence binding assay; inhibition, % at 9.4 µM; actives 48% (n = 1,200); AID 652036
mABHD4 conf: ABHD4 (mouse) inhibition, FP confirmation; purified mABHD4, FP-Rh probe fluorescence polarization; shares compounds with ABHD4 inh; inhibition, % at 8.92 µM; AID 720658; actives 55% (n = 1,800);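 active means mean inhibition across replicates above the hit cutoff set in the primary screen, cut at about 30% in these data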;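 further: 0% = wild-type ABHD4 with DMSO and 100% = catalytically dead S159A mutant with DMSO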
The depositor's hits bear a star; . = no result given. Only some compounds are listed: those with a hit (about 2.3% of all), similar ones and a draw of the others. Unless noted, no stated cut-off is given here; in the data, active means inhibition above about 19%; inactive means the rest.

SMILES	ABHD4 inh	pPAFAH FP inh	TCR CD3 inh	SIAE primary	HTRA1 inhibitor	pPAFAH FP conf	HTRA1 conf	mABHD4 conf	others
O=C1COc2ccc(C(=O)COC(=O)/C=C/c3ccc(Br)o3)cc2N1	-0.8	38.5*	22.3*	1.1	-0.3	21.6	.	.	BSA TAMRA ctr=-1.6;TCR-CD3 conf=21.1*
O=C(Nc1ccc2c(c1)OCO2)C1Cc2c(-c3ccc4c(c3)OCO4)ccnc2O1 (stereo not drawn)	-1.5	.	11.2	-1.2	.	.	.	.
CCCCCCCCN1[C@@H](CC(=O)OC)c2cc(F)ccc2S1(=O)=O	-7.3	4.5	3.7	-6.3	-17.9	.	.	.
O=C(CSc1nnc(-c2ccco2)c(-c2ccco2)n1)Nc1ccccc1	50.8*	59.5*	8.7	9.1	18.1	20.9	.	38.9*
Cc1c(Cl)cccc1NC(=O)CSc1sc2c(O)cc(=O)[nH]c2c1C#N	-11.3	19.8	2.1	-17.0	-38.9	.	.	.
CCOC(=O)[C@]12CCCC=C1N(Cc1ccc(OC)cc1)C(=O)[C@@H]2CC(=O)N1CCC(c2ccccc2)CC1	-10.3	.	.	-5.2	.	.	.	.
O=C(O)CCNc1ccc(NCCC(=O)O)c2c1C(=O)c1ccccc1C2=O	56.1*	61.5*	28.0*	12.8	44.4*	18.9	58.6*	65.4*	BSA TAMRA ctr=12.7;TCR-CD3 conf=41.5*
CC(C)n1nnnc1C1(C)Cn2nccc2C(=O)N1Cc1cccc(C(F)(F)F)c1 (stereo not drawn)	4.8	.	.	3.2	.	.	.	.
O=S(=O)(c1ccc2nc(-c3ccco3)c(-c3ccco3)nc2c1)N1CCOCC1	56.1*	42.8*	15.8	4.0	40.9*	13.3	9.0	28.9
CNc1ccc(Br)cc(C(=O)/C=C/c2cccc(OC)c2)c1=O	36.8*	36.3*	9.7	7.8	39.5*	24.1	-0.9	42.8*
Cc1nn(-c2ccccc2)c2c1C(c1ccc([N+](=O)[O-])cc1)N1C(=N2)C(=O)Nc2ccccc21 (stereo not drawn)	-28.2	-3.2	5.5	-37.6	-63.2	.	.	.
C=CCN=c1scc(-c2ccco2)n1/N=C/c1ccc(O)c(O)c1O	48.6*	49.5*	21.3*	1.6	72.0*	68.3*	86.0*	60.1*	BSA TAMRA ctr=-19.9;TCR-CD3 conf=14.4
CCN(c1ccccc1)S(=O)(=O)c1ccc(Cl)c(NC(=O)COC(=O)c2cc(O)c3ccccc3c2O)c1	.	19.8	.	.	.	.	.	.
COC(=O)c1cc(-c2ccc(C)cc2)c(=O)n2c1CCC2	6.4	.	.	-5.3	.	.	.	.
COc1ccc(-c2csc(Nc3ccc(S(=O)(=O)Nc4cc(C)on4)cc3)n2)cc1C	33.5*	39.9*	6.4	14.6	-43.0	61.5*	.	28.6
O=C(c1cccc(F)c1F)N(Cc1ccccn1)CC1CCCO1 (stereo not drawn)	-2.2	.	.	-9.4	.	.	.	.
Cc1nn(-c2ccccc2)c(Cl)c1/C=N/Nc1ccc(S(=O)(=O)Nc2ccccc2C(=O)O)cc1[N+](=O)[O-]	41.9*	46.5*	0.3	17.6*	6.4	78.1*	.	62.0*
O=C(NN=C1CCN(Cc2ccccc2)CC1)c1cc2ccccc2cc1O	46.0*	47.2*	8.9	11.7	36.0	21.5	.	42.7*
CCc1ccc(S(=O)(=O)/N=C2\C=C(Nc3cccc(C(=O)O)c3)C(=O)c3ccccc32)cc1	65.3*	37.4*	1.0	10.6	69.9*	40.1*	66.0*	84.0*
CC(Oc1ccc(Cl)cc1)C(=O)Nc1ccc(S(=O)(=O)Nc2nccs2)cc1 (stereo not drawn)	8.2	10.5	6.2	-3.3	-11.2	.	.	.
CN(c1ccc(OCC(=O)OCC(=O)NC2CCCC2)cc1)S(=O)(=O)c1ccc2ccccc2c1	4.2	1.8	2.3	-5.2	-17.2	.	.	.
O=C(Nc1ccc(F)c(Cl)c1)c1cc(C2CCCN(C(=O)CCc3ccccc3)C2)on1 (stereo not drawn)	-17.8	.	2.1	-12.7	.	.	.	.
O=C1CC(c2ccc(O)c(O)c2)Oc2c1ccc(O)c2O (stereo not drawn)	27.8	59.6*	27.7*	10.6	33.5	60.0*	.	.	BSA TAMRA ctr=-22.9;TCR-CD3 conf=33.1*
O=C(Nc1ccc(Cl)cc1)Nc1cc(S(=O)(=O)N2CCOCC2)ccc1N1CCCC1	7.0	8.9	-5.1	6.0	0.0	.	.	.
CC(=O)N1CCC(=NNC(=O)c2cc3ccccc3cc2O)CC1	34.5*	43.6*	16.6	8.0	50.7*	6.3	23.9	20.5
SMILES	ABHD4 inh	pPAFAH FP inh	TCR CD3 inh	SIAE primary	HTRA1 inhibitor	pPAFAH FP conf	HTRA1 conf	mABHD4 conf	others
CSCCCNC(=O)Cn1nc(Cc2ccncc2)c2ccccc2c1=O	-4.3	.	.	0.3	.	.	.	.
Cc1[nH]nc2c1C(c1ccccc1)N(Cc1ccccc1)C2=O (stereo not drawn)	0.2	.	0.6	10.6	.	.	.	.
COc1ccc(/C=N/NC(=O)c2ccc(CN3C(=O)c4cccc5cccc3c45)cc2)cc1O	-27.2	4.9	-1.0	-17.8	-49.2	.	.	.
O=C(NN1C(=O)/C(=C/C=C/c2ccco2)SC1=S)c1ccncc1	49.3*	72.1*	15.6	15.2	.	16.3	.	12.8
COC(=O)[C@]12C[C@H](CC(=O)N3CCN(C(=O)c4ccco4)CC3)C(=O)N(Cc3ccc(Cl)cc3Cl)C1=C[C@H](C(C)(C)C)O[C@@H]2C	-22.1	.	.	-7.5	.	.	.	.
O=C(CSc1nnc(-c2ccc(Cl)cc2)n1-c1ccccc1)Nc1ccc(Oc2ccccc2)cc1	-4.1	.	.	-0.7	.	.	.	.
O=C(c1cc(F)ccc1F)N(Cc1ccccn1)CC1CCCO1 (stereo not drawn)	-0.1	.	.	-4.9	.	.	.	.
Cc1ccccc1-c1n[nH]c(=S)n1/N=C/C=C/c1ccco1	35.5*	44.6*	7.3	8.3	15.5	8.9	.	32.2*
O=C1CC(N(O)c2ccccc2)C(=O)N1c1ccc(Cl)c(Cl)c1 (stereo not drawn)	46.2*	49.1*	23.7*	6.7	60.0*	4.9	0.0	88.6*	BSA TAMRA ctr=6.0;TCR-CD3 conf=3.3
Cc1cc2nc3c(=O)n(CCc4ccccc4)c(=O)[nH]c3nc2cc1N	54.6*	55.9*	2.8	10.2	34.9	20.1	.	19.6
CNc1ccc(Br)cc(C(=O)/C=C/c2ccc(Cl)cc2Cl)c1=O	33.2*	51.5*	11.4	12.9	63.9*	35.6*	48.3*	57.2*
O=C(/C=C/c1ccccc1)c1cc(Br)ccc(=O)c1O	37.4*	36.0*	8.4	9.4	58.3*	23.4	65.2*	28.8
CSc1nnc(C)c(/C=C/Nc2ccc(C)cc2)n1	2.4	3.9	1.5	10.2	-1.1	.	.	.
CCCN(CC1CC1)C(=O)c1ccc(CNC(=O)c2cccc(Br)c2)cc1	-5.6	.	.	-5.4	.	.	.	.
